The values below come from ChEMBL document CHEMBL1146878, “A novel class of AMPA receptor allosteric modulators. Part 1: design, synthesis, and SAR of 3-aryl-4-cyano-5-substituted-heteroaryl-2-carboxylic acid derivatives” (Bioorg Med Chem Lett, 2006).

What all share (format): functional, cell-based
Test [1] addresses T1, Glutamate receptor 4 (Homo sapiens, UniProt P48058). Description: Activity against human GLUR4 flop expressed in HEK293 cells assessed as glutamate-stimulated calcium influx by FLIPR assay. In a few lines:
(§1)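 Stably transfected HEK-293 cells expressing homomeric GluR4 (flip or flop splice form) loaded with 8 µM Fluo3-AM for 60 min in HEPES-buffered saline (5 mM CaCl2, 5.5 mM glucose). Compounds from DMSO (0.1–3 µM) co-applied with 100 µM glutamate; calcium influx read by FLIPR. Duplicate 10-point curves; response expressed as % of 100 µM cyclothiazide, EC50 calculated.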

In test [2] the target is T1, Glutamate receptor 4. Description: Activity against human GLUR4 flip expressed in HEK293 cells assessed as glutamate-stimulated calcium influx by FLIPR assay. In a few lines:
as §1

The target of test [3] is T2, Glutamate receptor 2 (Homo sapiens, UniProt P42262). Put plainly: Activity against human GLUR2 flop expressed in HEK293 cells assessed as glutamate-stimulated calcium influx by FLIPR assay.
The target of test [4] is T2, Glutamate receptor 2. Put plainly: Activity against human GLUR2 flip expressed in HEK293 cells assessed as glutamate-stimulated calcium influx by FLIPR assay.

T2 sequence (P42262 whole entry): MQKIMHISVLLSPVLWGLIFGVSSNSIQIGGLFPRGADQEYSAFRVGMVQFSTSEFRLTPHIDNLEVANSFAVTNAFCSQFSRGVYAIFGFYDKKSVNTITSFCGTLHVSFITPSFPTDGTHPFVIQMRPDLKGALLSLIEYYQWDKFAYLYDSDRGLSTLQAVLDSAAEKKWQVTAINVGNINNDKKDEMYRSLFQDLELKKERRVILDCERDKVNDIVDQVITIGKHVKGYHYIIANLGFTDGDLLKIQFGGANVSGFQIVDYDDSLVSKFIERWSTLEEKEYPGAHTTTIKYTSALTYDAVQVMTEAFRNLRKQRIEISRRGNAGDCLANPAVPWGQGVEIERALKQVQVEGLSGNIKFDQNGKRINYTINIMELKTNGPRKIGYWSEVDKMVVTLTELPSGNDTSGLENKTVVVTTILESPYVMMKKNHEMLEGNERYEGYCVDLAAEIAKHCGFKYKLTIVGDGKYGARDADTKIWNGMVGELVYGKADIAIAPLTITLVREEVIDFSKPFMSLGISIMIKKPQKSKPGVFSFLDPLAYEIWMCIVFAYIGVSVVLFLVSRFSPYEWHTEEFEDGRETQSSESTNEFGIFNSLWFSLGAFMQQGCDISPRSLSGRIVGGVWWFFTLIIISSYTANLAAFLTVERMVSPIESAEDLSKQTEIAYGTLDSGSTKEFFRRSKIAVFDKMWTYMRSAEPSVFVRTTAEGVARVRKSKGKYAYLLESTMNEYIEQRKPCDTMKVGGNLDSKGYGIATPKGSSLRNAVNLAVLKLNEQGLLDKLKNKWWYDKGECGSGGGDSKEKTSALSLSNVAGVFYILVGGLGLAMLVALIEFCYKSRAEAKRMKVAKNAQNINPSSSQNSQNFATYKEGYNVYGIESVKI
T1 sequence (P48058 whole entry, canonical isoform): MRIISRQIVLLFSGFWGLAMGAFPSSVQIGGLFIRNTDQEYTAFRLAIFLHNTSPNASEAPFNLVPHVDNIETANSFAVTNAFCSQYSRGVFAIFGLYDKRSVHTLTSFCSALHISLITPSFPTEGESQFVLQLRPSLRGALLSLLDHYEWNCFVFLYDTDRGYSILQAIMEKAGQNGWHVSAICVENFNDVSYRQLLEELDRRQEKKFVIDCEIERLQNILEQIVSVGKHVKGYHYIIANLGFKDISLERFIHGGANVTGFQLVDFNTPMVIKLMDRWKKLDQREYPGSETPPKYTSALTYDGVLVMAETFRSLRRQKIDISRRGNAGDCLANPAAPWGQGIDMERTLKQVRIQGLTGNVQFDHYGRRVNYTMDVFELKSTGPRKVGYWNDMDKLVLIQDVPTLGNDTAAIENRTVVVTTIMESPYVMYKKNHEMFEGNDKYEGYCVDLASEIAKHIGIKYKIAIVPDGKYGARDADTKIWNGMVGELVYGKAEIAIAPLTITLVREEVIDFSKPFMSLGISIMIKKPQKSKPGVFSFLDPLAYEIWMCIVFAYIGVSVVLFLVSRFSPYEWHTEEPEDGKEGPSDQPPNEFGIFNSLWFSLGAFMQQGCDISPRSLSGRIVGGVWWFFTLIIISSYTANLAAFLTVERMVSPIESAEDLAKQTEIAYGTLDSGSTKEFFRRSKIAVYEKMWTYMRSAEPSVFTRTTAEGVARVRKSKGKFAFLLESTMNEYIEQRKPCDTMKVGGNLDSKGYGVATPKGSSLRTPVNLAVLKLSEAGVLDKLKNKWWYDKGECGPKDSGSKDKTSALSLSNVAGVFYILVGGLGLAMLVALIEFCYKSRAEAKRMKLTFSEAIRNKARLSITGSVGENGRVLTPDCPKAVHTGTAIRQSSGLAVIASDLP

For the compound `CC(C)(C)c1ccc(-c2c(C(=O)O)sc(Sc3ccccc3)c2C#N)cc1`, the EC50 in test [1] and in test [2] was above 3000 nM throughout.

For the compound `CC(C)Sc1sc(C(=O)O)c(-c2ccc(C(C)(C)C)cc2)c1C#N`, the results for the EC50 in test [1] and in test [2] were above 3000 nM and 1870 nM, respectively.

In the case of `CCc1sc(C(=O)O)c(-c2ccc(C(C)(C)C)cc2)c1C#N`, the EC50 in test [3] is 216 nM; in test [4] it was 47 nM; in test [1], 1220 nM; in test [2], 183 nM.

`CC(C)(C)c1ccc(-c2c(C(=O)O)sc(C(F)(F)F)c2C#N)cc1`: the EC50 in test [3] was found to be 231 nM; in test [4], 78 nM; in test [1], 488 nM; in test [2] it was 273 nM.

With `CCSc1sc(C(=O)O)c(-c2ccc(C(C)(C)C)cc2)c1C#N`, the EC50 in test [1] was above 3000 nM; in test [2] it was 440 nM.

As for `CSc1oc(C(=O)O)c(-c2ccc(C(C)(C)C)cc2)c1C#N`, the figures for the EC50 in test [1] and in test [2] were above 3000 nM and 1980 nM, respectively.

With `CC(C)(C)c1ccc(-c2c(C(=O)O)sc(S(C)(=O)=O)c2C#N)cc1`, the EC50 is 1810 nM in test [3], 333 nM in test [4], above 3000 nM in test [1] and 629 nM in test [2].

`CN(C)c1sc(C(=O)O)c(-c2ccc(C(C)(C)C)cc2)c1C#N`: the EC50 in test [3] is 2850 nM; in test [4], 176 nM; in test [1], above 3000 nM; in test [2], 474 nM.

Regarding `CSc1sc(C(=O)O)c(-c2ccc(-c3ccccc3)cc2)c1C#N`, the half-maximal effective concentration (EC50) in test [1] was above 3000 nM; in test [2] it was 795 nM.

`C[S+]([O-])c1sc(C(=O)O)c(-c2ccc(C(C)(C)C)cc2)c1C#N` (stereo not given): the EC50 in test [1] was above 3000 nM; in test [2], 489 nM.

For the compound `CSc1c(C#N)c(-c2ccc(C(C)(C)C)cc2)c(C(=O)O)n1C`, the EC50 in test [3] was 663 nM; in test [4] it was 684 nM; in test [1], 1420 nM; in test [2], 554 nM.

`CCOC(=O)c1sc(SC)c(C#N)c1-c1ccc(C(C)(C)C)cc1`: the EC50 in test [3], in test [4], in test [1] and in test [2] was above 3000 nM in each case.

Take `CC(C)(C)c1ccc(-c2c(C#N)csc2C(=O)O)cc1`: the EC50 in test [3], in test [4], in test [1] and in test [2] was above 3000 nM throughout.

With `CC(C)(C)c1ccc(-c2c(C(=O)O)sc(N3CCCC3)c2C#N)cc1`, the EC50 is 2430 nM in test [3], 1140 nM in test [4], above 3000 nM in test [1] and 1010 nM in test [2].

Take `CC(CNS(=O)(=O)C(C)C)c1ccc(-c2ccc(C#N)cc2)cc1` (stereo not given): the EC50 in test [3] is 1910 nM; in test [4], 559 nM; in test [1] it was 1060 nM; in test [2] it was 420 nM.

On to `CCCSc1sc(C(=O)O)c(-c2ccc(C(C)(C)C)cc2)c1C#N`, for which the EC50 in test [1] is above 3000 nM; in test [2], 2890 nM.

Usually EC50 stands for the midpoint of the concentration-response curve.
